# Reference: paper PMC5111764 (Journal of Clinical Pharmacology, 2016)
# Read-outs that look alike come from different tables or passages of the source.
# Experiments:
# [1] = format: in vivo; settings: male, human, plasma, po
# Procedure, shortened: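 In an alternating-panel design (panels A and B), each panel had 6 active and 2 placebo subjects. Single oral doses of 0.5–400 mg were given after an overnight fast, with at least 2 weeks of washout. Blood went into K2EDTA and was spun at 1000–1300g, 4–10°C, for 10 min, then stored at –20°C. Plasma was extracted liquid-liquid with a stable-isotope internal standard and assayed by LC/MS/MS with turbo ionspray (range 1.0–1000 ng/mL). Parameters came from individual concentration-time curves at actual sampling times.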
# [2] = Study 1 panel C: effect of a high-fat breakfast on single-dose pharmacokinetics; format: in vivo, human; settings: single dose 10 mg
# Procedure, shortened: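 Panel C had 8 subjects, 6 on 10 mg test compound and 2 on placebo, in a 2-period fixed sequence. Dosing was fasted in period 1 and after a standard high-fat breakfast (55.6 g fat, 55 g carbohydrate, 31.1 g protein) in period 2. Washout was at least 2 weeks. Plasma was assayed by LC/MS/MS (LLOQ 1.0 ng/mL). Log-transformed parameters were compared fed/fasted as GMR with 90% CI.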
# [3] = format: in vivo, human; settings: for fe, fraction of dose excreted in urine: Day 15, 168-hour collection; for half-life / CL renal: male, human, oral; for half-life: plasma; for CL renal: urine and plasma
# Procedure, shortened: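 Serial panels got 10, 25, 50 or 100 mg orally once weekly on days 1, 8 and 15, with 6 active and 2 placebo per panel. Plasma was assayed by LC/MS/MS (LLOQ 1.0 ng/mL). Urine was fortified with 0.2% Tween 20, protein-precipitated and assayed by LC/MS/MS (range 40.0–40,000 ng/mL). Ae is the sum of concentration × volume per interval, fe is Ae/dose and CLr is Ae/AUC. Accumulation is the day 15/day 1 GMR with 90% CI from a log-transformed mixed-effects model.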
# [4] = biological target: T1, plasma DPP-4 activity (Homo sapiens, UniProt P27487); experiment: Study 1: inhibition of plasma DPP-4 activity after single doses; format: in vivo
# Procedure, shortened: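 Healthy subjects got single oral doses of 0.5–400 mg or placebo. Blood went into EDTA tubes and was spun at 1700g for 10 min at 4°C, then stored at –20°C or below. Plasma was incubated with glycyl-prolyl-paranitroanilide, and absorbance increase at 390 nm was read from 4 to 14 min (LOQ 0.6 mOD/min). Inhibition is the % change from the period-1 predose baseline. The 168-h values came from a linear mixed-effects model (treatment fixed, subject random).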
# [5] = biological target: T1, plasma DPP-4 activity; experiment: PK/PD Emax model of DPP-4 inhibition vs omarigliptin plasma concentration; format: in vivo
# [6] = system: active GLP-1; experiment: Study 2: weighted average augmentation; format: in vivo, human; settings: healthy subjects (abstract)
# Procedure, shortened: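 Once-weekly oral dosing ran days 1, 8 and 15 against placebo. On day 15, standard meals were given at 4 and 10 h post-dose, with the 4-h sample drawn before the meal. Plasma active GLP-1 (7-36 and 7-37 amides) was measured by electrochemiluminescent immunoassay. Capture was with an antibody to amino acid 7, and detection with antibodies to the C-terminal residues 36/37. WAA was taken through 2 h after each meal and analysed by ANOVA versus placebo.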
# [7] = PK/QTc relationship: linear mixed-effects model of QTcF vs plasma concentration; format: in vivo, human; settings: Cmax of 10 μM
# Procedure, shortened: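 In study 1, single rising oral doses ran from 0.5 to 400 mg under fasting. ECGs came from 5-lead cardiac telemetry and 12-lead recordings, paired with PK sampling. The averaged triplicate QTcF at each time point (dependent) was matched to plasma drug concentration (independent). These were fitted by a linear mixed-effects model with slope and intercept, and the slope was tested against zero. Prolongation was predicted from the fitted slope.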
# [8] = Safety and tolerability in healthy subjects; format: in vivo, human; settings: single and multiple doses
# Procedure, shortened: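 Healthy adults got single rising oral doses or 3 once-weekly oral doses, versus placebo. Physical exams, vital signs and 12-lead ECGs (QTc, PR) were done before dosing, after dosing and at the poststudy visit. So were labs (hematology, serum chemistry including transaminases, urinalysis). Glucometer readings were taken often over 24 h after each single dose or the last multiple dose. Adverse experiences were graded for intensity, duration, seriousness, outcome and drug relation.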
# [9] = rats and dogs; cited from earlier work
# [10] = system: plasma DPP-4 activity; settings: lean mice, 0.3 mg/kg dose; cited from earlier work
# [11] = ref unpublished data; cited from earlier work
# [12] = ref unpublished data; cited from earlier work; remark: listed apart in the source
# T1 sequence (P27487 39-766): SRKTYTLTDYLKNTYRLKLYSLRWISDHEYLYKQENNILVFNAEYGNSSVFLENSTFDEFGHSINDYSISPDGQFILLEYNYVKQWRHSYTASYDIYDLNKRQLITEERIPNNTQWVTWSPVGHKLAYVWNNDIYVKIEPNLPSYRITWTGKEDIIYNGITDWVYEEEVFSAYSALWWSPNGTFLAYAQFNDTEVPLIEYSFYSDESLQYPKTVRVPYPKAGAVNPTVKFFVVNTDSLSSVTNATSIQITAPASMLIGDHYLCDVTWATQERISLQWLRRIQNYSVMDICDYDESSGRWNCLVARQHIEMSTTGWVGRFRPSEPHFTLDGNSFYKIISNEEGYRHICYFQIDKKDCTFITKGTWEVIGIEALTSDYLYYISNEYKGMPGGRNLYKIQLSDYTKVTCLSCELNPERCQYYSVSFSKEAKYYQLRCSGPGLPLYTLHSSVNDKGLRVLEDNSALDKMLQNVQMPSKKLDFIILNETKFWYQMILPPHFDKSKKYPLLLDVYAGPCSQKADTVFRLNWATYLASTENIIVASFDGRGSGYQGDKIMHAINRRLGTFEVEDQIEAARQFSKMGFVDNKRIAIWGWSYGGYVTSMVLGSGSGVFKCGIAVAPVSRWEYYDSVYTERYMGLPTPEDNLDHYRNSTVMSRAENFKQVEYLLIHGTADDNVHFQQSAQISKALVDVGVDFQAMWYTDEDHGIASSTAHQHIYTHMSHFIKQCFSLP
compound,measurement,setting,value
CS(=O)(=O)n1cc2c(n1)CN([C@H]1CO[C@H](c3cc(F)ccc3F)[C@@H](N)C1)C2 [omarigliptin],Tmax,[1],0.75 to 4 h
same,Cmax,[1]; 0.5 mg,6.5 nM
same,Tmax,[1]; 0.5 mg,0.75 h
same,AUC(0-inf),[1]; 1.5 mg,1.7 µM·h
same,Cmax,[1]; 1.5 mg,20.7 nM
same,Tmax,[1]; 1.5 mg,1 h
same,AUC(0-inf),[1]; 5 mg,5.3 µM·h
same,Cmax,[1]; 5 mg,88.2 nM
same,Tmax,[1]; 5 mg,2 h
same,AUC(0-inf),[1]; 12.5 mg,12 µM·h
same,Cmax,[1]; 12.5 mg,219 nM
same,Tmax,[1]; 12.5 mg,4 h
same,AUC(0-inf),[1]; 25 mg,22.5 µM·h
same,Cmax,[1]; 25 mg,484 nM
same,Tmax,[1]; 25 mg,0.75 h
same,AUC(0-inf),[1]; 50 mg,41.6 µM·h
same,Cmax,[1]; 50 mg,904 nM
same,Tmax,[1]; 50 mg,1.5 h
same,AUC(0-inf),[1]; 100 mg,86.9 µM·h
same,Cmax,[1]; 100 mg,2210 nM
same,Tmax,[1]; 100 mg,0.75 h
same,AUC(0-inf),[1]; 200 mg,162 µM·h
same,Cmax,[1]; 200 mg,3850 nM
same,Tmax,[1]; 200 mg,1.5 h
same,AUC(0-inf),[1]; 400 mg,335 µM·h
same,Cmax,[1]; 400 mg,9290 nM
same,Tmax,[1]; 400 mg,1 h
same,difference in overall absorption in the presence and absence of a high-fat breakfast,[2],No difference
same,"fe, fraction of dose excreted in urine",[3]; 10 mg once weekly,70.1 (14.1) %
same,"fe, fraction of dose excreted in urine",[3]; 25 mg once weekly,57.5 (15.7) %
same,"fe, fraction of dose excreted in urine",[3]; 50 mg once weekly,73.6 (4.3) %
same,"fe, fraction of dose excreted in urine",[3]; 100 mg once weekly,72.2 (7.7) %
same,steady state achieved following the second dosing,[3]; all treatments 10 to 100 mg once weekly,more than 80%
same,half-life,[3]; 10 mg,83.2 h
same,half-life,[3]; 25 mg,66.7 h
same,half-life,[3]; 50 mg,48.3 h
same,half-life,[3]; 100 mg,41.7 h
same,CL renal,[3],26.7 to 35 mL/min
same,CL renal,[3]; 10 mg,33.3 mL/min
same,CL renal,[3]; 25 mg,26.7 mL/min
same,CL renal,[3]; 50 mg,31.7 mL/min
same,CL renal,[3]; 100 mg,35 mL/min
same,percentage inhibition of DPP-4 activity 168 hours postdose (point estimate),[4]; single dose 0.5 mg,32.2%
same,percentage inhibition of DPP-4 activity 168 hours postdose (point estimate),[4]; single dose 400 mg,96.7%
same,Hill slope γ,"[5]; Emax model, single doses, SE 0.03",1.1
same,Emax,"[5]; read-out: Emax, maximum inhibition of plasma DPP-4 activity",96.8%
same,increase in weighted average postprandial active GLP-1,[6],~2 fold
same,margin to the clinical dose of 25 mg,[7],~20 fold
same,tolerability,[8]; healthy adults,generally well tolerated
same,clinical or laboratory adverse experiences of hypoglycemia,[8],no reports
same,serious clinical or laboratory adverse experiences or discontinuation because of a clinical adverse experience,[8],No subject
same,bioavailability,[9],nearly complete
same,inhibition of plasma DPP-4 activity,[10],~85%
same,solubility,[11],high
same,permeability,[12],high
